Reference: ChEMBL document CHEMBL1938337, “Discovery of novel, potent, and selective inhibitors of 3-phosphoinositide-dependent kinase (PDK1)” (J Med Chem, 2011)
In brackets after ≈: the same amount, converted by molar mass.

Columns and labels:
[1] = biological target: T1, 3-phosphoinositide-dependent protein kinase 1 (Homo sapiens, UniProt O15530); assay: Inhibition of recombinant human His-tagged PDK1 catalytic domain using Ac-Sox-PKTFCGTPEYLAPEVRREPRILSEEEQEMFRDFDYIAD-NH2 as substrate by fluorescence-based spectrophotometry
T1 sequence (O15530 whole entry): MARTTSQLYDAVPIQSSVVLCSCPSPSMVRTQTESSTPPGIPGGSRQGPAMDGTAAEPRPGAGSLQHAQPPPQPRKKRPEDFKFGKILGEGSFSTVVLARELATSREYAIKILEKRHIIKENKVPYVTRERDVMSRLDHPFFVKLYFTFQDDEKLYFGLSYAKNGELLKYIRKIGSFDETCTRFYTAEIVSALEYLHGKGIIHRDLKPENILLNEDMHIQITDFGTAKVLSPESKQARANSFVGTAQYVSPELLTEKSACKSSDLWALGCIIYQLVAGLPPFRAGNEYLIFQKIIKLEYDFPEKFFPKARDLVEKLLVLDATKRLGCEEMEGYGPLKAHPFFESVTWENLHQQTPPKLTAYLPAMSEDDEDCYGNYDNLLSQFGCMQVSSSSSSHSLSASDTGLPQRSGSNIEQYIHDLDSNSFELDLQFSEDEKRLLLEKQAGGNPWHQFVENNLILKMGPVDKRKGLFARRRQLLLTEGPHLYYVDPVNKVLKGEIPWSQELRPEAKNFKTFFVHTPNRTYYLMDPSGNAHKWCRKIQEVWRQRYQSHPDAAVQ

[2] = biological target: Phosphatidylinositol 4,5-bisphosphate 3-kinase catalytic subunit alpha isoform (Mus musculus, UniProt P42337); assay: Inhibition of mouse PI3Kalpha after 30 mins by fluorescence polarization assay
Chain of Phosphatidylinositol 4,5-bisphosphate 3-kinase catalytic subunit alpha isoform (P42337 whole entry, the tested form may be a part, canonical isoform): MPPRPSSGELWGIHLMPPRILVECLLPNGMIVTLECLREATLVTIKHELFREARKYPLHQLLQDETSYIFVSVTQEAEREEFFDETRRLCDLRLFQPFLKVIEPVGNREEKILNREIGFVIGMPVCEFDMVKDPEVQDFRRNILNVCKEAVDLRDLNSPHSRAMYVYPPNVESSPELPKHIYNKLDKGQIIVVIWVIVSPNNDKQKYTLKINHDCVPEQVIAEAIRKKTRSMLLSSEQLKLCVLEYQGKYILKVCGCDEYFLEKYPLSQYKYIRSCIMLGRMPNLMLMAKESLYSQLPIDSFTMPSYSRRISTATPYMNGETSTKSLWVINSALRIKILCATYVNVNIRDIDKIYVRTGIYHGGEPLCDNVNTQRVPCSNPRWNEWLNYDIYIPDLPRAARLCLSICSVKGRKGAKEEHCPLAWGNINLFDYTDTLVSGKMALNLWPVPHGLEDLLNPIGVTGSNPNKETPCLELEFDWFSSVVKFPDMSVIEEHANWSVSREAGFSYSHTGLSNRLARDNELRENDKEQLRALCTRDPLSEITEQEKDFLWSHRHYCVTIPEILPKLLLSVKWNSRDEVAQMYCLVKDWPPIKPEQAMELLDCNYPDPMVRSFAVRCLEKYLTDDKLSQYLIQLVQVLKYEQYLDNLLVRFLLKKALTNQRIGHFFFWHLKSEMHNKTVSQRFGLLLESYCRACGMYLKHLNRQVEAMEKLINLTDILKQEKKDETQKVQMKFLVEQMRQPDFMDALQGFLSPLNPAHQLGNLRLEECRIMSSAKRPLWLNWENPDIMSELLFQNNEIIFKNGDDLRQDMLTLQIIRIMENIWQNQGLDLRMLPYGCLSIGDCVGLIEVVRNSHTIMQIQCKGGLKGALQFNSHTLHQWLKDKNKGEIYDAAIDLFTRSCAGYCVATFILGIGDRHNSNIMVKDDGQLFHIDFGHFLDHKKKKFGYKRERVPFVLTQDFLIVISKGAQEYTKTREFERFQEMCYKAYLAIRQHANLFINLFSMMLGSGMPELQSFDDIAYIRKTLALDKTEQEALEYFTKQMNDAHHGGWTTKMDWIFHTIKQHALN
How it was run: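 Mouse PI3Kα 0.5 nM with 30 μM PIP₂, 5 mM MgCl₂, 200 μM ATP, 30 min at room temperature (~22 °C); stopped with 10 mM EDTA. Then 3 min with detector mix of 480 nM GST-Grp1 PH domain and 12 nM TAMRA-PIP₃. Fluorescence polarization read in 50 mM Hepes pH 7.4, 150 mM NaCl, 5 mM DTT, 0.05% CHAPS. Duplicate points, nonlinear regression fit.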

[3] = Solubility of the compound at pH 6.5; type: physicochemical; details: buffer
[4] = Passive permeability in canine kidney cells; type: ADME, cell-based, Canis lupus familiaris; details: dog; read-out: permeability
[5] = Clearance in human liver microsomes; type: ADME, Microsome; details: read-out: CLH
[6] = Inhibition of recombinant GST-tagged P70S6K using 5FAM-KRSRTRTDSYSAGQ-COOH as substrate by fluorescence based assay
How it was run: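 GST-tagged P70S6K (a.a. 1-421) at 5 nM, 50 μM ATP, 5 μM 5FAM-peptide. Product separated from substrate by charge (electrophoretic mobility shift, −2500/−500 V). Duplicates, nonlinear regression fit.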

[7] = biological target: RAC-alpha serine/threonine-protein kinase (Homo sapiens, UniProt P31749); assay: Inhibition of His-tagged AKT1 using 5FAM-GRPRTSSFAEGCONH2 as substrate by fluorescence based assay
Chain of RAC-alpha serine/threonine-protein kinase (P31749 whole entry): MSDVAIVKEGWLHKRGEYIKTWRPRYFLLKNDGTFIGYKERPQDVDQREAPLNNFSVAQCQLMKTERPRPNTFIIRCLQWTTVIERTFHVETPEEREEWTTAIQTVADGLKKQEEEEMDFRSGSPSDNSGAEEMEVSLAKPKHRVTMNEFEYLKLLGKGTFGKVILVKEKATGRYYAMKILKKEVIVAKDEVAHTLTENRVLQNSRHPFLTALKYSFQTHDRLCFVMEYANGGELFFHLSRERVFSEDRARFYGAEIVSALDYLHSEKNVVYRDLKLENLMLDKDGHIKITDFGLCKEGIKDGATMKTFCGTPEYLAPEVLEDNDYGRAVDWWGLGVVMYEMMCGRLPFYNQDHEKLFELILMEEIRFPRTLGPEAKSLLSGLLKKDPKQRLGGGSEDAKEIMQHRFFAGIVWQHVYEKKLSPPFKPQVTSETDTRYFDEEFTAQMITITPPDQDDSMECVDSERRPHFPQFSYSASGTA

[8] = biological target: Serine/threonine-protein kinase mTOR (Homo sapiens, UniProt P42345); assay: Inhibition of GST-tagged mTOR assessed as phosphorylation at Thr46 in GFP-4E-BP1 substrate by TR-FRET assay
How it was run: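 GST-tagged mTOR (aa 1360-2549) at 1 nM, with 0.4 μM GFP-4E-BP1 and 40 μM ATP. Buffer: 50 mM Hepes pH 7.4, 10 mM MgCl2, 1 mM EGTA, 0.01% Tween-20, at about 22 °C. A terbium anti-phospho-Thr46 antibody was added at the end, and the read-out was TR-FRET. Duplicate data fitted by nonlinear regression. Concentrations are final.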

CYP3A4 = CYP3A4 (Homo sapiens, UniProt P08684); assay: Inhibition of CYP3A4 at 3 uM; type: ADME
Chain of CYP3A4 (P08684 whole entry): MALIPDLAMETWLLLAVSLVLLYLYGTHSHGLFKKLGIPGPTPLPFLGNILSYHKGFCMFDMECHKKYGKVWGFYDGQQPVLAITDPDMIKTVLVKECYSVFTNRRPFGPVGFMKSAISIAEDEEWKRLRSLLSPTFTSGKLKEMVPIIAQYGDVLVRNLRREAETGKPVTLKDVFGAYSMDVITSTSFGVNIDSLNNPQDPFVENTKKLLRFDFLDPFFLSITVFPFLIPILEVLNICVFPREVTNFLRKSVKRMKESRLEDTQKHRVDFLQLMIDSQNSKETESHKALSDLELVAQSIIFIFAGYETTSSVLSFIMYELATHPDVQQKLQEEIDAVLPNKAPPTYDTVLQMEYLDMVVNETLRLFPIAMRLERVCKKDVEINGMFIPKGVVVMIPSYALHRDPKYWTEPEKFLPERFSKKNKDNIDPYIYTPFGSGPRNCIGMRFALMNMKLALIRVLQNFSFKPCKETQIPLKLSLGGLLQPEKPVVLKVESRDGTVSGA

CYP3A4 (Homo sapiens) [9] = assay: Inhibition of CYP3A4 at 3 uM
CYP3A4 (Homo sapiens) [10] = assay: Inhibition of CYP3A4 at 3 uM; remark: listed apart in the source
CYP3A4 (Homo sapiens) [11] = assay: Inhibition of CYP3A4 at 3 uM; remark: listed apart in the source

Row | Compound | Ki [1] | Ki [2] | solubility [3] | Papp [4] | microsomal CLint [5] | Ki [6] | Ki [7] | Ki [8] | inhibition at 3 µM (CYP3A4) | inhibition at 3 µM (CYP3A4 (Homo sapiens) [9]) | inhibition at 3 µM (CYP3A4 (Homo sapiens) [10]) | inhibition at 3 µM (CYP3A4 (Homo sapiens) [11])
1 | CC(C)n1cc(C(=O)c2cncc(N(C)[C@@H]3CCC[C@@H]3c3ccc(F)cc3)n2)c2c(N)ncnc21 | 0.0009 µM | 0.65 µM | – | – | – | – | – | – | – | – | – | –
2 | CC(C)n1cc(C(=O)c2cncc(N[C@@H]3COC[C@@H]3c3ccc(F)cc3)n2)c2c(N)ncnc21 | – | 0.57 µM | 23 µM (≈ 10.6 µg/mL) | 13 ×10⁻⁶ cm/s | 160 µL/min/mg | 0.17 µM | 0.26 µM | 0.5 µM | – | – | – | –
3 | CC(C)n1cc(C(=O)c2cncc(NCCc3cccnc3)n2)c2c(N)ncnc21 | – | 0.25 µM | – | – | – | – | – | – | – | – | – | –
4 | CC(C)n1cc(C(=O)c2cncc(N[C@@H]3CCO[C@@H]3c3ccc(F)cc3)n2)c2c(N)ncnc21 | 0.0013 µM | 0.43 µM | 120 µM (≈ 55.4 µg/mL) | 13 ×10⁻⁶ cm/s | 220 µL/min/mg | 0.061 µM | 0.23 µM | 3.9 µM | – | – | – | –
5 | CC(C)n1cc(C(=O)c2cncc(N[C@@H]3CCC[C@@H]3c3ccc(F)cc3)n2)c2c(N)ncnc21 | 0.0006 µM | 0.32 µM | 6 µM (≈ 2.76 µg/mL) | 6 ×10⁻⁶ cm/s | 160 µL/min/mg | 0.23 µM | 0.21 µM | 3.9 µM | – | – | – | –
6 | CC(C)n1cc(C(=O)c2cncc(N[C@@H]3CCC[C@@H]3c3ccccc3)n2)c2c(N)ncnc21 | 0.002 µM | 0.13 µM | – | – | – | – | – | – | – | – | – | –
7 | CC(C)n1cc(C(=O)c2cncc(N[C@@H]3CCN[C@@H]3c3ccc(F)cc3)n2)c2c(N)ncnc21 | 0.001 µM | 0.15 µM | 520 µM (≈ 239 µg/mL) | 5 ×10⁻⁶ cm/s | 92 µL/min/mg | 0.12 µM | 0.1 µM | 2.1 µM | – | – | – | –
8 | CC(C)n1cc(C(=O)c2cncc(N[C@@H]3CNC[C@@H]3c3ccc(F)cc3)n2)c2c(N)ncnc21 | 0.0025 µM | 0.37 µM | 480 µM (≈ 221 µg/mL) | 2 ×10⁻⁶ cm/s | 59 µL/min/mg | 0.011 µM | 0.01 µM | 1.1 µM | 27% | 27% | 27% | 27%
9 | CNc1cncc(C(=O)c2cn(C(C)C)c3ncnc(N)c23)n1 | 0.1 µM | – | – | – | – | – | – | – | – | – | – | –
